Results reported in publication PMC10205783 (Immuno-Oncology and Technology, 2023).
≈ marks a conversion by molar mass, not a printed value.

Assays:
[1] = tested on: bleomycin-induced pulmonary fibrosis; conditions: mouse; cited from earlier work
[2] = phase II, IPF patients, cited from earlier work
[3] = tested on: circulating LPA C18:2; test: Pharmacodynamics in male CD1 mice: circulating LPA C18:2 after oral dose; format: in vivo
[4] = Pharmacokinetics in male CD1 mice: plasma exposure after oral gavage; format: in vivo; conditions: male CD1 mice, 3, 10 and 30 mg/kg oral gavage
[5] = tested on: stimulated human primary cells (lung epithelial cells and fibroblasts; lung fibroblasts only; renal epithelial cells with lung fibroblasts); test: BioMAP Fibrosis phenotypic screening panel; format: cell-based; conditions: 6 μM, 48 h, TGF-β and TNF-α stimulated co-cultures
Procedure, shortened: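 Three co-culture systems of human primary cells: lung epithelial cells with lung fibroblasts, lung fibroblasts alone, renal epithelial cells with lung fibroblasts. Cells stimulated with TGF-β and TNF-α, then exposed 48 h to test compound at 0.24, 1.2 and 6 μM. Biomarkers quantified by ELISA. Significance envelope: 95% CI bounds of historical vehicle controls.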

[6] = tested on: bleomycin-induced pulmonary fibrosis; test: Bleomycin-induced pulmonary fibrosis; format: in vivo, C57BL/6 mice
Procedure, shortened: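 Anaesthetised male C57BL/6 mice given intranasal bleomycin (0.6 mg/ml) or saline. Test compound 10 mg/kg or methocel/PBS vehicle by oral gavage twice daily from day 0 for 21 days; body weight monitored. Day 21: terminal plasma; BALF by two ice-cold saline lavages via tracheal cannula, supernatant after centrifugation. LPA species by LC-MS/MS; Mann–Whitney test.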

[7] = tested on: 4T1 tumors; test: 4T1 metastasis assay with resection of the primary tumor; format: in vivo, BALB/c mice
Procedure, shortened: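 Female BALB/c mice implanted surgically with 4T1 cells in the mammary fat-pad, n = 12 per group. Primary tumour resected at day 15 and weighed. Test compound 100 mg/kg b.i.d. by oral gavage. Lungs and bone marrow harvested 20 days after resection. Lungs fixed and H&E-stained for metastases. Bone marrow flushed from hind limbs, cultured in complete medium with 6-thioguanine 10 μg/ml, colonies crystal violet-stained.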

[8] = tested on: E0771 tumors; test: E0771 orthotopic breast cancer model; format: in vivo, C57BL/6 mice
[9] = tested on: LPA1, LPA2, LPA3, LPA5, S1P1, S1P2, SP3, S1P4 and S1P5; SafetyScreen44 panel; test: Off-target profiling on lipid receptor panel and SafetyScreen44 panel; format: binding
[10] = biological target: 5-hydroxytryptamine 2B (5-HT2B) receptor (Homo sapiens, UniProt P41595); test: 5-HT2B receptor binding; conditions: only hit of the panels
[11] = biological target: 5-HT2B (Homo sapiens, UniProt P41595); test: 5-HT2B antagonist confirmation; format: biochemical
[12] = biological target: hERG tail current (Homo sapiens, UniProt Q12809); test: GLP hERG assay; format: cell-based
[13] = tested on: respiratory functions; test: GLP safety pharmacology, respiratory functions in rats; format: in vivo
[14] = tested on: cardiovascular and neurobehavioral functions; test: GLP safety pharmacology, cardiovascular and neurobehavioral functions in dogs; format: in vivo
[15] = 4-week GLP toxicology study in rats; format: in vivo
[16] = 4-week GLP toxicology study in dogs; format: in vivo
[17] = In vitro toxicology; conditions: based on absence of in vitro toxicology findings
[18] = tested on: circulating LPA C18:2; test: First-in-human single ascending oral dose study: LPA C18:2 pharmacodynamics; format: in vivo, healthy male volunteers
[19] = tested on: tumor-infiltrating lymphocyte (TIL) migration; conditions: LPA chemorepulsion of T cells; cited from earlier work
[20] = First-in-human single ascending oral dose study: safety and pharmacokinetics
[21] = 4T1, 20 days after removal of primary tumor
[22] = single oral dose, healthy male volunteers

Chain of 5-hydroxytryptamine 2B (5-HT2B) receptor (P41595 whole entry): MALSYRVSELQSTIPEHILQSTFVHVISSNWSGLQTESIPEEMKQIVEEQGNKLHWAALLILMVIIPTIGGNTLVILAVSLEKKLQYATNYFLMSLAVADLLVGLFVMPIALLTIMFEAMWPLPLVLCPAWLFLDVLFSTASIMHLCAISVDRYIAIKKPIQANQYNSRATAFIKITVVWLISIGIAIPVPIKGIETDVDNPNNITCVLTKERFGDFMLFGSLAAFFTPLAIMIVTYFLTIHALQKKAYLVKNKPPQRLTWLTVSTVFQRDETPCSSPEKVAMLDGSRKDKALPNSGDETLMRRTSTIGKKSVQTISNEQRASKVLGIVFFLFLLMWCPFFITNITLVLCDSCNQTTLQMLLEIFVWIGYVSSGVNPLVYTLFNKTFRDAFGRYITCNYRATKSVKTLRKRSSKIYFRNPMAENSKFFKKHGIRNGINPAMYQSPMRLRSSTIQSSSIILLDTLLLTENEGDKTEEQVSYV
Chain of 5-HT2B (P41595 whole entry, species assumed): as the sequence (P41595 whole entry) above
Chain of hERG tail current (Q12809 whole entry): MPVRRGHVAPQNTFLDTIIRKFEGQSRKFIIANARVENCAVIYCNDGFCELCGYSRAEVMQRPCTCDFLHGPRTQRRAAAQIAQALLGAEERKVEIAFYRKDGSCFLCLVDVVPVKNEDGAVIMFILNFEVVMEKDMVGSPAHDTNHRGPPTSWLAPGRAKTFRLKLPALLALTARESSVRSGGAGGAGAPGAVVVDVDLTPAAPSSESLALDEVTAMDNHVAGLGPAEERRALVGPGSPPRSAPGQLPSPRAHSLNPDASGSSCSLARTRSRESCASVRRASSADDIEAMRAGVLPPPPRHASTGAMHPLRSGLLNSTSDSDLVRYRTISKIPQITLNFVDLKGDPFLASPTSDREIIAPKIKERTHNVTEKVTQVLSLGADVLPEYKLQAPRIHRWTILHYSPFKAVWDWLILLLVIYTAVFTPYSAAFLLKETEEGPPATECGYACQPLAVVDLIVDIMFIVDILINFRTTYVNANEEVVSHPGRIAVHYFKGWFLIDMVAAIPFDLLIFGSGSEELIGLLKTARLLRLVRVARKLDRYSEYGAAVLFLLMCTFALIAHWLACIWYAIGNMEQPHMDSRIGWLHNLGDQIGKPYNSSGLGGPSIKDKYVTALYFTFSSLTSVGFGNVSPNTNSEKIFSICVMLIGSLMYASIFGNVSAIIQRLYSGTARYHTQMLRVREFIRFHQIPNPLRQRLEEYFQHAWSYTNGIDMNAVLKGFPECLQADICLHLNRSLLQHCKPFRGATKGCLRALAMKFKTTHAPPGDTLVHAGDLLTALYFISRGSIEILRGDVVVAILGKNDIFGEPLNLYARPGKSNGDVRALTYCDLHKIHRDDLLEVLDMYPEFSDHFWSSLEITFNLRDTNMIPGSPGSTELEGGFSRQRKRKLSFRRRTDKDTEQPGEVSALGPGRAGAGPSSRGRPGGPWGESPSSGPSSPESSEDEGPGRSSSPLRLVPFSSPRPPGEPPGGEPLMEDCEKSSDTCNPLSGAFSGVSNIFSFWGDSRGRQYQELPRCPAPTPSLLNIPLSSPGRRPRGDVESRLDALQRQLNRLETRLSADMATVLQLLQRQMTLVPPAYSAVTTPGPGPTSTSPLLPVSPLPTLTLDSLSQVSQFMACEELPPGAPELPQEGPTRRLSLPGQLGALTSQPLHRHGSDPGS

## CCc1nc2c(C)cc(N3CCN(CC(=O)N4CC(O)C4)CC3)cn2c1N(C)c1nc(-c2ccc(F)cc2)c(C#N)s1 [ziritaxestat, 2-[[2-ethyl-6-[4-[2-(3-hydroxyazetidin-1-yl)-2-oxo-ethyl]piperazin-1-yl]-8-methyl-imidazo[1,2-a]pyridin-3-yl]-methyl-amino]-4-(4-fluorophenyl)thiazole-5-carbonitrile]
[1]
  efficacy in bleomycin-induced pulmonary fibrosis model: demonstrated efficacy
[2]; 12 weeks
  plasma LPA C18:2 levels: reducing
  tolerability: well tolerated
[2]; after 12 weeks of treatment
  forced vital capacity: stabilizing

## C[C@H](NC(=O)CCc1nc2cccnc2n1Cc1ccc(OC(F)(F)F)cc1)c1ccc(Cl)cc1 [IOA-289]
[3]; Mus musculus, po, 1 h, read-out: ED50, reduction of circulating LPA C18:2
  ED50: ~3 mg/kg
[3]; male CD1 mice, 3, 10 and 30 mg/kg oral gavage
  reduction of circulating LPA C18:2: dose-dependent reduction
[4]
  plasma exposure: dose-proportional increase
[5]
  activity of EGFR: significantly decreased
  activity of MCP-1: significantly decreased
  activity of collagen III (Col-III): significantly decreased
  activity of sIL-6: significantly decreased
  activity of sIL-8: significantly decreased
  activity of sVEGF: significantly decreased
  activity of αSMA: significantly decreased
[6]; BLM model, day 21
  LPA C18:2 levels in BALF: significantly reduced
  LPA C18:2 levels in plasma: significantly reduced
[6]; compared with vehicle treatment
  severity of the BLM model followed by body weight: alleviated the severity substantially
[7]; [21]
  bone metastases (colony formation assay from bone marrow): marked reduction
  metastatic burden in lungs (histology): marked reduction
[7]; 4T1, primary tumor resected at day 15
  primary tumor growth: no effect
[8]; E0771, 30 mg/kg b.i.d. oral from day 3 to day 40, compared with control group
  tumor growth: reduced the tumor growth
[8]; E0771, n = 10 per group
  complete tumor eradication: complete tumor eradication in two mice
[9]
  off-target interactions: no to minimal potential off-target interactions
[10]
  binding to 5-HT2B receptor: sub-micromolar binding
[11]
  IC50: 2500 nM
[12]
  IC50: 1030 nM
[13]
  effects on respiratory functions: no relevant effects
[14]
  effects on cardiovascular (including QTc changes) and neurobehavioral functions: no relevant effects
[15]; rat, in vivo, po
  NOAEL at 4 weeks: 300 mg/kg/day
[15]; rats, all findings reversible
  main target organs for toxicity: the liver, the bone marrow and the stomach in both sexes and additionally the kidneys, the testes and thyroids in males
[16]; dog, in vivo, po
  NOAEL at 4 weeks: 60 mg/kg/day
[16]; dogs
  main target organs for toxicity: the gastrointestinal tract, the liver, the bladder and the parotid gland
[17]
  risk for genotoxicity, phototoxicity and cytotoxicity: low risk
[18]; Homo sapiens, po, read-out: IC50 on % LPA C18:2 reduction from baseline
  IC50: 0.015 µg/mL (≈ 0.0298 µM)
[18]; maximal inhibition at cohorts 4 and 5 dose levels
  circulating levels of LPA C18:2: dose-related decrease
[18]; single oral dose
  time of peak inhibition of LPA C18:2 after dose: 1 to 2 h
[19]
  TIL migration in vitro: can rescue
[20]; male, human, in vivo, po
  Tmax: 1 h
[20]; single ascending oral doses, five cohorts
  maximum plasma concentrations versus dose: increased dose proportionally
[20]; [22]
  adverse events: no adverse events reported
  safety and tolerability: well tolerated
